From ChEMBL document CHEMBL1142212, “Length effects in antimicrobial peptides of the (RW)n series” (Antimicrob Agents Chemother, 2007)
pIC50: −log10 of the molar value. Values after ≈ are worked out from the molar mass of the structure shown. Peptide text beside a SMILES is read from it.

What was measured:
Staphylococcus aureus [1] = experiment: Growth inhibition of Staphylococcus aureus ATCC BAA44
Erythrocyte = experiment: Hemolytic activity in sheep red blood cells; assay type: functional, Ovis aries
How it was run: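 Fresh sheep erythrocyte suspension was incubated with peptide in PBS pH 7.2 at 37°C for 30 min, then centrifuged at 3,000 rpm for 10 min. Supernatant was diluted 40-fold in water and read at OD540. Buffer gave 0% and 1% Triton-X gave 100% hemolysis. HD50 is the concentration giving 50% hemolysis, taken from dose-response curves.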

Escherichia coli [2] = experiment: Antimicrobial activity against Escherichia coli D31 after 18 hrs; conditions: D31, 18 h
Escherichia coli [3] = experiment: Growth inhibition of Escherichia coli D31
Staphylococcus aureus [4] = experiment: Antimicrobial activity against Staphylococcus aureus ATCC BAA44 after 18 hrs

N=C(N)NCCC[C@H](NC(=O)[C@H](Cc1c[nH]c2ccccc12)NC(=O)[C@H](CCCNC(=N)N)NC(=O)[C@H](Cc1c[nH]c2ccccc12)NC(=O)[C@H](CCCNC(=N)N)NC(=O)[C@H](Cc1c[nH]c2ccccc12)NC(=O)[C@H](CCCNC(=N)N)NC(=O)[C@H](Cc1c[nH]c2ccccc12)NC(=O)[C@@H](N)CCCNC(=N)N)C(=O)N[C@@H](Cc1c[nH]c2ccccc12)C(N)=O
pIC50 (Staphylococcus aureus [1]): 5.44 | HD50 (Erythrocyte): 76 µM | MBC50 (Escherichia coli [2]): 7.2 µM (≈ 12.4 µg/mL) | pIC50 (Escherichia coli [3]): 5.21 | MBC50 (Staphylococcus aureus [4]): 6.9 µM (≈ 11.9 µg/mL)

N=C(N)NCCC[C@H](N)C(=O)N[C@@H](Cc1c[nH]c2ccccc12)C(N)=O (H-Arg-Trp-NH2)
pIC50 (Staphylococcus aureus [1]): 2.68 | HD50 (Erythrocyte): 8900 µM | MBC50 (Escherichia coli [2]): 4700 µM (≈ 1690 µg/mL) | pIC50 (Escherichia coli [3]): 2.37 | MBC50 (Staphylococcus aureus [4]): 2300 µM (≈ 827 µg/mL)

N=C(N)NCCC[C@H](NC(=O)[C@H](Cc1c[nH]c2ccccc12)NC(=O)[C@@H](N)CCCNC(=N)N)C(=O)N[C@@H](Cc1c[nH]c2ccccc12)C(N)=O (H-RWRW-NH2)
pIC50 (Staphylococcus aureus [1]): 3.68 | HD50 (Erythrocyte): 3700 µM | MBC50 (Escherichia coli [2]): 990 µM (≈ 695 µg/mL) | pIC50 (Escherichia coli [3]): 3.14 | MBC50 (Staphylococcus aureus [4]): 620 µM (≈ 435 µg/mL)

N=C(N)NCCC[C@H](NC(=O)[C@H](Cc1c[nH]c2ccccc12)NC(=O)[C@H](CCCNC(=N)N)NC(=O)[C@H](Cc1c[nH]c2ccccc12)NC(=O)[C@@H](N)CCCNC(=N)N)C(=O)N[C@@H](Cc1c[nH]c2ccccc12)C(N)=O (H-RWRWRW-NH2)
pIC50 (Staphylococcus aureus [1]): 5.10 | HD50 (Erythrocyte): 210 µM | MBC50 (Escherichia coli [2]): 29 µM (≈ 30.3 µg/mL) | pIC50 (Escherichia coli [3]): 4.80 | MBC50 (Staphylococcus aureus [4]): 15 µM (≈ 15.7 µg/mL)

N=C(N)NCCC[C@H](NC(=O)[C@H](Cc1c[nH]c2ccccc12)NC(=O)[C@H](CCCNC(=N)N)NC(=O)[C@H](Cc1c[nH]c2ccccc12)NC(=O)[C@H](CCCNC(=N)N)NC(=O)[C@H](Cc1c[nH]c2ccccc12)NC(=O)[C@@H](N)CCCNC(=N)N)C(=O)N[C@@H](Cc1c[nH]c2ccccc12)C(N)=O (H-RWRWRWRW-NH2)
pIC50 (Staphylococcus aureus [1]): 5.29 | HD50 (Erythrocyte): 100 µM | MBC50 (Escherichia coli [2]): 14 µM (≈ 19.4 µg/mL) | pIC50 (Escherichia coli [3]): 5.02 | MBC50 (Staphylococcus aureus [4]): 12 µM (≈ 16.6 µg/mL)
